Data on four molecules can be found in article PMC7049346 (Haematologica, 2019).

Data set [1] has as its system HbSS-Townes mice. The data set can be described thus: HbSS-Townes vaso-occlusive crisis model. It is filed as in vivo. The settings on record: HU 100 mg/kg/day for ten days, P<0.05.
For data set [2], the system named is HbSS-Townes mice. The data set can be described thus: Townes SCD model, 30 days daily oral dosing. It is filed as in vivo. Conditions: for percentage of sickled RBC: vehicle 56%.
In data set [3] the test system is K562 cells. Briefly: Cytotoxicity in K562 cells. Format: cell-based, human. The settings on record: end of 72-h culture. Put shortly:
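Actively growing K562 cells were cultured for 72 h with increasing concentrations of the test compound. Terminal viability was scored by automated cell counting or trypan-blue exclusion, or by an ATP-based luminescence assay. Apoptosis was checked by Annexin V flow cytometry.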

Data set [4] relates to K562 cells. The data set can be described thus: cGMP induction in K562 cells. The settings on record: 6 h. It is filed as cell-based, human. Put shortly: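 Actively growing K562 cells were treated for 6 h with increasing concentrations of the test compound or hydroxyurea. cGMP was measured by non-radioactive enzyme immunoassay using the acetylation protocol, and protein by BCA assay. Data are means±Standard Errors.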

In data set [5] the test system is K562 cells. The data set can be described thus: HbF induction in K562 cells. It is filed as cell-based, human. The settings on record: 72 h.
The subject of data set [6] is erythroid cells from CD34+ progenitors of SCD patients. Briefly: HbF induction in SCD patient-derived erythroblasts. It is filed as cell-based, human. The settings on record: 30 μM HU. The method, boiled down: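 CD34⁺ progenitors came from the blood or bone marrow of nine SCD donors. Cells grew seven days with 15% BIT 9500, 2 mM L-glutamine, IL-3 (10 ng/mL), IL-6 and SCF (100 ng/mL). CD36⁺ cells were then isolated and grown five days with SCF, IL-3 and EPO (2 UI/mL) plus DMSO, 30 μM hydroxyurea or 10 μM test compound. HbF⁺ cells (%) and HbF MFI were read by PE-anti-HbF FACS, gated LiveDead⁻/GPA⁺/Band3⁺.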

In data set [7] the test system is K562 cells. The settings on record: cited from earlier work.
The test system of data set [8] is mice. The data set can be described thus: Classical fear conditioning model of learning and memory. Format: in vivo. Conditions: similar dose of both PDE9i.
Setting [9] is: HU 100 mg/kg, 30 days, not significant.

With `NC(=O)NO` [HU, Hydroxyurea], the microvascular stasis in data set [1] (1 h in normoxia, vehicle 33%) worked out at 13%. Further, the microvascular stasis in data set [1] (4 h in normoxia, vehicle 16%) came out at 8%. In addition, the “percentage of sickled RBC” value in data set [2] (HU 25 mg/kg/day, 30 days) amounted to 52%. Also, the “percent F-cells” value in data set [2] (HU 25 mg/mL/day (so in the source), 30 days, vehicle 8.4%, not significant) is 13%. For the same molecule, the “percentage of sickled RBC” value in data set [2] (HU 50 mg/kg/day, 30 days) came out at 49%. Further, in data set [2] (HU 50 mg/mL/day (so in the source), 30 days, vehicle 8.4%, not significant), the “percent F-cells” value amounted to 18%. For the same molecule, in data set [2] (HU 100 mg/kg, 30 days), the “WBC lower than vehicle” value was 21%, the “reduction of MPO levels” value came out at 2.1 fold, the “reduction of lung arginase (compared with IMR-687)” value is given as “less pronounced” and the “reduction of plasma free Hb levels” value is listed as “approximately 55%”. The “lung MPO levels” value in data set [2] (HU 100 mg/kg, 30 days, HbSS-Townes vehicle 3.1 mU/L, P<0.0001) is listed as 1.5 mU/L. Besides, the plasma bilirubin in data set [2] (HU 100 mg/kg, 30 days, P<0.01) amounted to 5 mg/dL. Besides, the “changes in reticulocyte counts, RBC, hematocrit and Hb (compared with IMR-687)” value in data set [2] (HU 100 mg/kg, 30 days, changes in Hb not significant) was “produced smaller changes”. Moreover, in data set [2] (setting [9]), the LDH levels is 121 AU and the plasma nitrite levels is on record as 1.23 mg/mL. The molecule also gave a WBC count in data set [2] (HU 100 mg/kg, 30 days, vehicle 38.2×10^9/L) of 3.04e+10 L⁻¹. Besides, in data set [2] (HU 100 mg/kg/day), the Mortality entry is listed as “resulted in mortality in mice”. Besides, in data set [2] (HU 100 mg/kg/day, 30 days, vehicle 8.4%), the “percent F cells” value was found to be 29.3%. For the same molecule, the “percent sickled RBC” value in data set [2] (HU 100 mg/kg/day, 30 days, vehicle 56.3%) is recorded as 28.8%. Besides, in data set [2] (HU 25 and 50 mg/kg, 30 days), the “changes in reticulocyte counts, RBC, hematocrit and Hb” value was “only the change in reticulocyte counts was significant”; the “reduction of markers of hemolysis (bilirubin, LDH)” value was “did not produce a significant reduction”. Moreover, the “lung MPO levels” value in data set [2] (lower doses of HU, 30 days) is “reduced MPO levels in the lungs”. In data set [3], the “Cytotoxicity (cell counts)” value is “induction was accompanied by cytotoxicity”. In data set [4], the cGMP induction entry is listed as “increases cGMP in a dose-dependent manner”. The “HbF induction (ELISA)” value in data set [5] was “induced HbF in a dose-dependent manner”. Besides, in data set [6] (five days, DMSO control 13.3%, n=7, P<0.01), the “percentage of F-cells (HbF positive)” value amounted to 22.2%. In data set [6] (five days, control 6073±1217, n=7, P=0.041), the “intensity of HbF staining (MFI)” value was found to be 9744±2805. In addition, the “Cytotoxicity in patient-derived cultures” value in data set [6] (9 cultures) is “cytotoxicity induced by HU in 2 cultures”.
On to `Nc1nc(-c2nn(Cc3ccccc3F)c3ncccc23)ncc1C1CC1` [BAY 41-2271], for which the “HbF mRNA expression” value in data set [7] was “increased HbF mRNA expression”.
On to `C[C@@H]1CN(Cc2ncccn2)C[C@H]1c1nc2c(cnn2C2CCOCC2)c(=O)[nH]1` [PF-04447943, 6-[(3S,4S)-4-methyl-1-(pyrimidin-2-ylmethyl)pyrrolidin-3-yl]-1-(tetrahydro-2H-pyran-4-yl)-1,5-dihydro-4H-pyrazolo[3,4-d]pyrimidin-4-one, reference compound], for which the conditioned fear responses entry in data set [8] is given as “significantly increased conditioned fear responses”.
As for `C[C@H](Cc1nc2c(cnn2-c2ccccc2Cl)c(=O)[nH]1)C(F)(F)F` [BAY73-6691], the “HbF mRNA expression” value in data set [7] is recorded as “increased HbF mRNA expression”.
